Assay results reported in ChEMBL document CHEMBL1137474, “Synthesis, DNA binding, and cytotoxicity studies of pyrrolo[2,1-c][1,4]benzodiazepine-anthraquinone conjugates” (Bioorg Med Chem, 2007).

How the values were obtained:
ZR-75-1 = assay: Cytotoxicity against human ZR-75-1 cells by sulforhodamine B assay; format: functional, cell-based
Outline: (§1)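 Cells in RPMI 1640 with 10% FBS and 2 mM L-glutamine, seeded at densities suited to doubling time, preincubated 24 h at 37 °C, 5% CO2. Drug added for a further 48 h. Fixed with cold TCA (final 10%) for 60 min at 4 °C, then SRB-stained. Bound dye eluted with 10 mM Tris base and read at 540 nm (690 nm reference). Growth taken relative to control wells. IC50 read from dose-response graphs. Triplicate wells, three repeat experiments.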

SiHa = assay: Cytotoxicity against human SiHa cells by sulforhodamine B assay; format: functional, cell-based; outline: as §1
HOP-62 = assay: Cytotoxicity against human Hop62 cells by sulforhodamine B assay; format: functional, cell-based; outline: as §1
DNA = assay: Binding affinity for calf thymus DNA at 20 uM after 18 hrs by thermal denaturation assay; format: nucleic-acid assay; details: Bos taurus
PC-3 = assay: Cytotoxicity against human PC3 cells by sulforhodamine B assay; format: functional, cell-based; outline: as §1
MCF7 = assay: Cytotoxicity against human MCF7 cells by sulforhodamine B assay; format: functional, cell-based; outline: as §1
A2780 = assay: Cytotoxicity against human A2780 cells by sulforhodamine B assay; format: functional, cell-based; outline: as §1
COLO 205 = assay: Cytotoxicity against human Colo205 cells by sulforhodamine B assay; format: functional, cell-based; outline: as §1

Row | ΔTm (DNA) [°C] | SMILES | IC50 (ZR-75-1) [nM] | IC50 (SiHa) [nM] | IC50 (HOP-62) [nM] | IC50 (PC-3) [nM] | IC50 (MCF7) [nM] | IC50 (A2780) [nM] | IC50 (COLO 205) [nM]
1 | 9.1 | COc1cc2c(cc1OCCCC(=O)Nc1cccc3c1C(=O)c1ccccc1C3=O)N=C[C@@H]1CCCN1C2=O | 500 | 1800 | 800 | 800 | 1400 | 500 | 1800
2 | 17.9 | COc1cc2c(cc1OCCCOc1ccc(OCCCOc3cc4c(cc3OC)C(=O)N3CCC[C@H]3C=N4)c3c1C(=O)c1ccccc1C3=O)N=C[C@@H]1CCCN1C2=O | 500 | 800 | < 1000 | 600 | 600 | 600 | < 1000
3 | 5.2 | COc1cc2c(cc1OCCCCC(=O)Nc1cccc3c1C(=O)c1ccccc1C3=O)N=C[C@@H]1CCCN1C2=O | 500 | 1200 | 1000 | 800 | 600 | 500 | < 1000
4 | – | COc1cccc2c1C(=O)c1c(O)c3c(c(O)c1C2=O)C[C@@](O)(C(=O)CO)C[C@@H]3O[C@H]1C[C@H](N)[C@H](O)[C@H](C)O1 [DOXORUBICIN] | 600 | 1500 | 1000 | 500 | 500 | 500 | 2000
5 | 1.6 | COc1cc2c(cc1OCCCCOc1ccc(OCCCCOc3cc4c(cc3OC)C(=O)N3CCC[C@H]3C=N4)c3c1C(=O)c1ccccc1C3=O)N=C[C@@H]1CCCN1C2=O | – | 9000 | – | 7000 | 9000 | 10000 | 10000
6 | 6 | COc1cc2c(cc1OCCCCCOc1ccc(OCCCCCOc3cc4c(cc3OC)C(=O)N3CCC[C@H]3C=N4)c3c1C(=O)c1ccccc1C3=O)N=C[C@@H]1CCCN1C2=O | 1500 | 800 | 1400 | 1000 | 1200 | 500 | < 1000
